Measurements gathered from unrelated publications.
Compare with care: the assays were run in different laboratories.
Target: Serine/threonine-protein kinase 24 (STK24, Homo sapiens, UniProt Q9Y6E0)

Cc1sc(C(=O)NC2COC2)cc1-n1cc(NC(=O)Nc2c(F)cccc2Cl)cn1
remaining activity (enzyme activity, inhibitor; 10 µM): 67.3%

CNC(=O)c1cc(Oc2ccc(NC(=O)Nc3ccc(Cl)c(C(F)(F)F)c3)cc2)ccn1
inhibition (enzyme activity, inhibitor; 10 µM): -46%

CC1=C(C#N)C(c2ccc3c(c2)c(NC(=O)c2ccccc2C)nn3C)C(C#N)=C(C)N1
remaining binding (cell-free assay, competition with immobilised ligand; 1 µM): 100%

CCN1CCN(Cc2ccc(NC(=O)c3ccc(C)c(Oc4ccnc5[nH]ccc45)c3)cc2C(F)(F)F)CC1
inhibition (target engagement in cells, inhibitor, chemoproteomics; A-375; 50 nM): -10.7%

Cc1cc(NC(=O)c2cccc3cc(-c4cccc5[nH]nc(N)c45)ccc23)ccc1F
activity vs control (enzyme activity, inhibitor; 0.1 µM): 116%

CC(C)(O)[C@H]1CC[C@H](Nc2ccc3ncc(-c4cccc(C(F)(F)F)c4)n3n2)CC1
remaining activity (enzyme activity, inhibitor; 1 µM): 96.1%

CCN1CCN(Cc2ccc(NC(=O)c3ccc(C)c(/C=C/c4cnc5[nH]ccc5c4OC)c3)cc2C(F)(F)F)CC1
inhibition (target engagement in cells, inhibitor, chemoproteomics; A-375; 0.5 µM): -36.9%

COc1cc(Nc2c(C#N)cnc3cc(OCCCN4CCN(C)CC4)c(OC)cc23)c(Cl)cc1Cl
remaining signal (cell-free assay; 0.5 µM): 11%

COc1cc2ncnc(Nc3ccc(Oc4ccccc4)cc3C)c2cc1OC
inhibition (enzyme activity, inhibitor; 1 µM): 9%

COc1cc(/C=C/C(=O)CC(=O)/C=C/c2ccc(O)c(OC)c2)ccc1O
activity vs control (enzyme activity, inhibitor; 1 µM): 91%

CCN(CC)CCNC(=O)c1c(C)[nH]c(/C=C2\C(=O)Nc3ccc(F)cc32)c1C
remaining signal (cell-free assay; 0.5 µM): 39.7%

CCOCCn1cc(C(=O)Nc2ccc(-n3nc(-c4cccnc4)cc3C(F)(F)F)cn2)ccc1=O
remaining binding (cell-free assay, competition with immobilised ligand; 1 µM): 100%

Cn1cncc1C1=CN(c2ncnc3[nH]cnc23)CCS1
inhibition (enzyme activity, inhibitor, radiometric; 2 µM): -15.6%

COc1ccc2c(c1)O[C@H](c1ccc(OC)c(OC)c1)C[C@@H]2NC(=O)C1(c2ccc3c(c2)OC(F)(F)O3)CC1
remaining binding (cell-free assay, competition with immobilised ligand; 1 µM): 92%

Cc1ccc(Nc2nccc(N(C)c3ccc4c(C)n(C)nc4c3)n2)cc1S(N)(=O)=O
inhibition (enzyme activity, inhibitor; 10 µM): -24%

Cn1c2c(c3ccc(Cl)c(Cl)c31)C(C#N)C1(CCNCC1)NC2=O (racemic)
ΔTm (thermal stability, DSF; 10 µM): -0.7 °C

Nc1ncnc2occ(-c3ccc(NC(=O)Nc4cc(C(F)(F)F)ccc4F)cc3)c12
remaining signal (cell-free assay, inhibitor; 20 µM): 4%

Cc1ccc(NC(=O)c2ccc(C)c(C(F)(F)F)c2)cc1C#Cc1nn(C2CCC(O)CC2)c2ncnc(N)c12 (stereo not shown)
remaining signal (cell-free assay; 10 µM): 114%

O=C(O)[C@@H]1[C@@H](Cn2nnc3ccccc3c2=O)CC[C@H]1C(=O)c1ccc(OCCC2CCOCC2)cc1
remaining binding (cell-free assay, competition with immobilised ligand; 1 µM): 99%

CN(c1nccc(-c2cnn3ncccc23)n1)C1CC1
remaining signal (cell-free assay; 1 µM): 100%

C[C@H](NC(=O)c1cnc2n1[C@](C)(Cc1ccc(C#N)cc1)C(=O)N2c1cc(Cl)c(F)c(Cl)c1)C(=O)NC1(c2ccccn2)CC1
remaining binding (cell-free assay, competition with immobilised ligand; 1 µM): 100%

Cn1c2c(Cl)c(Cl)ccc2c2cc[nH]c(=O)c21
ΔTm (thermal stability, DSF; 10 µM): 1.3 °C

O=C1NC(=O)c2cc(Nc3ccc(F)cc3)c(Nc3ccc(F)cc3)cc21
remaining signal (cell-free assay; 0.5 µM): 93.7%

Cc1cnc(NC2CCOCC2)nc1-n1cnc(C(=O)NC(CN)c2cc(F)cc(Cl)c2)c1 (stereo not shown)
remaining activity (enzyme activity, inhibitor, radiometric; 1 µM): 32%

COc1cc(Nc2cnc(C#N)c(O[C@H](C)CN(C)C)n2)ncc1-c1cnn(C)c1
remaining activity (enzyme activity, inhibitor, radiometric; 1 µM): 89%

CCCS(=O)(=O)Nc1ccc(F)c(C(=O)c2c[nH]c3ncc(-c4ccc(Cl)cc4)cc23)c1F
inhibition (enzyme activity, inhibitor; 1 µM): < 20%

O=C(Nc1ccc(Oc2ccc(F)cc2)cc1)N1CCc2ncccc2[C@H]1c1ccc(F)cc1
remaining binding (cell-free assay, competition with immobilised ligand; 1 µM): 93%

CC(C)(C)c1nc2c(s1)c1nc(N)ncc1c1ccc(NS(=O)(=O)c3c(F)cccc3F)c(F)c12
remaining activity (enzyme activity, inhibitor, radiometric; 1 µM): 28%

O=C(Nc1cccnn1)N1CCC(=Cc2cccc(Oc3ccc(C(F)(F)F)cn3)c2)CC1
remaining binding (cell-free assay, competition with immobilised ligand; 1 µM): 100%

N#CCCc1ccc2c(c1)-c1[nH]c3ccc([N+](=O)[O-])cc3c1CC(=O)N2
remaining signal (cell-free assay; 0.5 µM): 57.7%

CN1CCC2(CC1)NC(=O)c1c(c3ccc(Cl)c(Cl)c3n1C)C2C#N (racemic)
ΔTm (thermal stability, DSF; 10 µM): -0.6 °C

COc1cccc2c(NCc3ccccc3)nc(-n3c(N)nc4ccccc43)nc12
inhibition (target engagement in cells, inhibitor, chemoproteomics; 20 mM): -9.9%

Cn1c2c(c3ccc(Cl)c(Cl)c31)C(C#N)C1(CCN(C(=O)OC(C)(C)C)CC1)NC2=O (racemic)
ΔTm (thermal stability, DSF; 10 µM): 0 °C

O=C(N[C@H]1CCCCC/C=C\C2C[C@@]2(C(=O)O)NC(=O)[C@@H]2C[C@@H](Oc3ccncc3)CN2C1=O)OC1CCCC1 (stereo partly shown)
remaining binding (binding, competition with immobilised ligand; 1 µM): 81%
